Results from ChEMBL document CHEMBL4177769, “Highly Selective and Potent Ectonucleotide Pyrophosphatase-1 (NPP1) Inhibitors Based on Uridine 5'-Pα,α-Dithiophosphate Analogues” (J Med Chem, 2018).
Calls of active or inactive are those of the source. The rule behind the calls is not given here.

Legend:
[1] = target: T1, Ectonucleotide pyrophosphatase/phosphodiesterase family member 1 (Homo sapiens) (UniProt P22413); assay: Inhibition of human NPP1 at 100 uM using pNP-TMP as substrate preincubated for 3 mins followed by substrate addition measured after 15 mins relative to control
T1 sequence (whole entry): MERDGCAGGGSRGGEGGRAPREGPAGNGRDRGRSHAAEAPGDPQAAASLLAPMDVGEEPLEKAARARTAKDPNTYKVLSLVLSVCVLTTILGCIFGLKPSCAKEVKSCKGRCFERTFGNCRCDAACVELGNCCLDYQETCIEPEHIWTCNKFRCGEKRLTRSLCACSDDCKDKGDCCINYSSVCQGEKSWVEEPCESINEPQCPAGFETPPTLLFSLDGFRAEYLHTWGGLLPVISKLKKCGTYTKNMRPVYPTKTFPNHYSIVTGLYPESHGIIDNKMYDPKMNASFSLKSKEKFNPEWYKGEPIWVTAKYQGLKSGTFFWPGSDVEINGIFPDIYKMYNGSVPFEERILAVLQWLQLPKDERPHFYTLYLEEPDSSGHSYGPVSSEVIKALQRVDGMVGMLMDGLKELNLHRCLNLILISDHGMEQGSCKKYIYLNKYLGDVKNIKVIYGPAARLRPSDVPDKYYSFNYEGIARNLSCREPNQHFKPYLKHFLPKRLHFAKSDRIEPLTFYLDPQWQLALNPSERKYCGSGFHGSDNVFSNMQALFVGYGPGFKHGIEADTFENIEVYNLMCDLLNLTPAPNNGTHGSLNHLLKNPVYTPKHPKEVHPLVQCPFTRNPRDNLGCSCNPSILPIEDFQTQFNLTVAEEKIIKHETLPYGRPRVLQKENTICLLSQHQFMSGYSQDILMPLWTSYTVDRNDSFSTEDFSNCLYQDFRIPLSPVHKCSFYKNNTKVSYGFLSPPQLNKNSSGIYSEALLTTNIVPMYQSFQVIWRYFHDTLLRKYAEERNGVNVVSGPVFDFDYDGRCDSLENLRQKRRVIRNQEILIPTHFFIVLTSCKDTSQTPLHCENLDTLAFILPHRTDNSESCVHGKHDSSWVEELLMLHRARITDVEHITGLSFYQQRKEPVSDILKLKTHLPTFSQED
In short: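 Human NPP1 (4−5 μg) or NPP3 (12−14 μg) cell lysate in mM 1 CaCl2, 140 NaCl, 5 KCl, 50 Tris pH 8.5, 37 °C. Compound at 100 μM, 3 min preincubation, 100 μM pNP-TMP substrate. p-Nitrophenol read at 405 nm after 15 min. Blank with enzyme added at end subtracted. Activity without compound taken as 100%. At least two independent experiments in triplicate.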

[2] = target: T2, Ectonucleoside triphosphate diphosphohydrolase 3 (Homo sapiens) (UniProt O75355); assay: Inhibition of human NTPDase3 at 100 uM using ATP as substrate preincubated for 3 mins followed by substrate addition measured after 10 mins by malachite green reagent-based assay
T2 sequence (whole entry): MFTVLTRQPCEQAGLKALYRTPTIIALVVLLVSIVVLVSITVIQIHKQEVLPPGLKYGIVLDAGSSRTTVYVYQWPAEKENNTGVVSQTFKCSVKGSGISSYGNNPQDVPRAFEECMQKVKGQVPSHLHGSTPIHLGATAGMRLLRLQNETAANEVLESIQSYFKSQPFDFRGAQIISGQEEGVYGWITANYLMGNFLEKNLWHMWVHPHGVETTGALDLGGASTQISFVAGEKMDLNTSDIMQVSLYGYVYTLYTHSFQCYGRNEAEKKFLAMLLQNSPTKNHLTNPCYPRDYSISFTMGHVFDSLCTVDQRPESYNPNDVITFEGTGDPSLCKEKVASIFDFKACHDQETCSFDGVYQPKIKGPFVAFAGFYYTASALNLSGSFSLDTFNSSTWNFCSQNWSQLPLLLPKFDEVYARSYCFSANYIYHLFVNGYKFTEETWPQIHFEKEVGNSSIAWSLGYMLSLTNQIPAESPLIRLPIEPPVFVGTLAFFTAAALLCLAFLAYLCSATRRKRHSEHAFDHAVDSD
In short: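 Compound at 100 μM, 3 min preincubation, 100 μM ATP, 10 min. Stopped with malachite green; Pi read at 630 nm. Blank with enzyme added after stop subtracted. Activity with ATP alone taken as 100%.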

[3] = target: P2Y purinoceptor 4 (Homo sapiens) (UniProt P51582); assay: Agonist activity at recombinant human P2RY4 expressed in AD293 cells assessed as increase in intracellular calcium levels by Fluo-4/AM dye-based spectrofluorometer; type: functional, cell-based
Chain of P2Y purinoceptor 4 (Homo sapiens) (P51582 whole entry): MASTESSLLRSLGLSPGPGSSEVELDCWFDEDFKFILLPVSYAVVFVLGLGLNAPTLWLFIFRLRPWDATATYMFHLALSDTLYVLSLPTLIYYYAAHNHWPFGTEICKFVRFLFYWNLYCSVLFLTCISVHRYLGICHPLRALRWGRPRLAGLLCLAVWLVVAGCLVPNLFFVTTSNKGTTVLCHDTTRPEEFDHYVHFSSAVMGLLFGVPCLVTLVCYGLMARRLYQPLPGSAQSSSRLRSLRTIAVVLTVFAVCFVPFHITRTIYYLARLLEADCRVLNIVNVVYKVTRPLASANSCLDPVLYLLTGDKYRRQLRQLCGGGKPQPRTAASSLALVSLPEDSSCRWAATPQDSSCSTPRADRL
In short: (§1)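 Human P2Y2, P2Y4 or P2Y6 receptor stably expressed in AD293 cells. Compound at 100 μM. Agonism read as change in intracellular calcium (Δ[Ca2+]i), with UDP or UTP as control.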

[4] = target: P2Y purinoceptor 6 (Homo sapiens) (UniProt Q15077); assay: Agonist activity at recombinant human P2RY6 expressed in AD293 cells assessed as increase in intracellular calcium levels by Fluo-4/AM dye-based spectrofluorometer; type: functional, cell-based; in short: as §1
Chain of P2Y purinoceptor 6 (Homo sapiens) (Q15077 whole entry): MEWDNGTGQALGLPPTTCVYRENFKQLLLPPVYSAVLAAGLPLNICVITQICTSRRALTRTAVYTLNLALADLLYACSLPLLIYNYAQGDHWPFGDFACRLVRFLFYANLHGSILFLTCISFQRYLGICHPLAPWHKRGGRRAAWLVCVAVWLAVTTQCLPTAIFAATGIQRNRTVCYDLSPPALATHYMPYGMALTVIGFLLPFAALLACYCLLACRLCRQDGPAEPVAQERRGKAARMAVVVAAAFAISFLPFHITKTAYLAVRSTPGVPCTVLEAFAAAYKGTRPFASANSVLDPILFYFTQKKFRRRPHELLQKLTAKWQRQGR

[5] = Drug metabolism at 2 mM at basic pH after 5 days by 31P NMR method; type: physicochemical; conditions: read-out: Drug metabolism
[6] = Stability of the compound assessed as air oxidation at room temperature at 1.8 mM after 3 weeks by 31P NMR method; type: physicochemical; conditions: 504 h, 1800 µM

SMILES	inhibition [1] [%]	inhibition [2]	Activity [3]	Activity [4]	degraded at 120 h, 2000 µM [5] [%]	Stability [6]
O=c1ccn([C@@H]2O[C@H](COP(=S)(S)OP(=O)(O)O)[C@@H](O)[C@H]2O)c(=O)[nH]1 (stereo partly specified)	80 to 100	15%	inactive	Active		
O=c1ccn([C@@H]2O[C@H](COP(=S)(S)OP(=O)(O)CP(=O)(O)O)[C@@H](O)[C@H]2O)c(=O)[nH]1 (stereo partly specified)	80 to 100	15%	inactive	Active	8	Stable
O=c1ccn([C@@H]2O[C@H](COP(=S)(S)OP(=O)(O)OP(=O)(O)O)[C@@H](O)[C@H]2O)c(=O)[nH]1 (stereo partly specified)	100	inactive	inactive	Active	13	Stable
